Source: ChEMBL document CHEMBL4610116, “Salicylanilide Analog Minimizes Relapse of Clostridioides difficile Infection in Mice” (J Med Chem, 2020)
Converted amounts (≈) assume the structure as drawn. The source made the active and inactive calls. The calls are words filed in the database; no cut-off is given here.

Legend:
[1] = AUC in cefoperazone-treated C57Bl/6J mouse at 1 mg/kg, po dosed each day for 5 days by LC/MS-SRM analysis; type: ADME, organism-based; conditions: in vivo
In short: (§1)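 C57Bl/6J mice pre-treated with cefoperazone 0.5 mg/mL in drinking water for 10 days, then a 2-day washout. Oral dose of 1 mg/kg given daily for 5 days. Bled at 5, 10, 30 min and 1, 2, 4, 10, 24 h after dosing on the first and final days; n = 3 per time point. Plasma mixed with 2 volumes acetonitrile containing internal standard, centrifuged, supernatant analysed by LC/MS-SRM.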

Clostridioides difficile [2] = assay: (§2) Suppression of relapse of Clostridioides difficile 630 infection in cefoperazone-treated C57BL/6J mouse model of recurrent Clostridioides difficile 630 infection assessed as reduction in histopathological summary scores at 5 mg/kg, po for 5 days from day 4 to 9 after infection with spores measured on day day 14; type: functional, organism-based
In short: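 Recurrent CDI model in cefoperazone-treated C57BL/6J mice challenged with strain 630 and gavaged on days 4–9 (n = 6 per group). At necropsy on day 14, H&E-stained cecum and colon scored 0–4 each for edema, inflammatory cell infiltration and epithelial damage. Scoring done blinded by a veterinary pathologist.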

[3] = Cmax in non-antibioticc-treated C57Bl/6J mouse at 0.3 mg/kg, iv and measured after 5 mins to 24 hrs by LC/MS-SRM analysis; type: ADME, organism-based; design: dose 0.3 mg/kg, route intravenous; conditions: in vivo
In short: (§3)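 Non-antibiotic-treated C57Bl/6J mice given a single i.v. dose of 0.3 mg/kg; n = 3 per time point. Bled at 5, 10, 30 min and 1, 2, 4, 8, 24 h. Plasma mixed with 2 volumes acetonitrile containing internal standard, centrifuged, supernatant quantified by LC/MS-SRM.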

[4] = AUC in non-antibioticc-treated C57Bl/6J mouse at 0.3 mg/kg, iv and measured after 5 mins to 24 hrs by LC/MS-SRM analysis; type: ADME, organism-based; design: time upper 24 hr, time lower 0.083 hr, dose 0.3 mg/kg, route intravenous; conditions: in vivo; in short: as §3
[5] = Toxicity in sheep RBC assessed as induction of hemolysis at 0.625 to 80 uM incubated for 1 hr at 37 degC relative to control; type: cell-based, Ovis aries, Erythrocyte; conditions: sheep red blood cells (erythrocytes), read-out: Activity
In short: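 Sheep erythrocytes washed three times in PBS pH 7.4. A 3% suspension mixed 1:1 with compound in PBS, final 0.625–80 µM, for 1 h at 37°C. Centrifuged at 500 × g and supernatant absorbance read at 540 nm. 1% Triton X-100 served as positive control and 1.6% DMSO in PBS as negative control.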

[6] = (§4) Effect on gut microbiota in cefoperazone-treated C57BL/6J mouse model of recurrent Clostridioides difficile 630 infection assessed as increase in abundance of phylum Firmicutes at 5 mg/kg, po for 5 days from day 4 to 9 after infection with spores measured on day day 14 by 16S rRNA Illumina sequencing analysis; type: ADME, organism-based; conditions: in vivo, 120 h
In short: (§5)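 Recurrent CDI model in cefoperazone-treated C57BL/6J mice challenged with strain 630 and gavaged on days 4–9 (n = 6 per group). Cecal tissue snips collected at necropsy underwent 16S rRNA gene community sequencing on Illumina MiSeq.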

[7] = Effect on gut microbiota in cefoperazone-treated C57BL/6J mouse model of recurrent Clostridioides difficile 630 infection assessed as increase in alpha-diversity at 5 mg/kg, po for 5 days from day 4 to 9 after infection with spores measured on day day 14 by 16S rRNA Illumina sequencing analysis; type: ADME, organism-based; conditions: in vivo, 120 h; in short: as §5
[8] = as §4, with “group-Ruminococcaceae” for “phylum Firmicutes”; type: ADME, organism-based; conditions: in vivo, 120 h; in short: as §5
[9] = Cmax in cecum of cefoperazone-treated C57Bl/6J mouse at 1 mg/kg, po dosed each day for 5 days and measured at 4 hrs post last dose by LC/MS-SRM analysis; type: ADME, organism-based, Caecum; design: dose 1 mg/kg, route oral
In short: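 Cefoperazone-pretreated mice (0.5 mg/mL in drinking water, 10 days; 2-day washout) dosed orally at 1 mg/kg daily for 5 days. On the final day, mice euthanized at 30 min, 4 h and 24 h post-dose and cecal contents collected. Samples homogenized in 4 volumes acetonitrile containing internal standard, centrifuged, supernatant analysed by LC/MS-SRM.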

[10] = Tmax in non-antibioticc-treated C57Bl/6J mouse at 0.3 mg/kg, iv and measured after 5 mins to 24 hrs by LC/MS-SRM analysis; type: ADME, organism-based; conditions: in vivo; in short: as §3
[11] = Cmax in cefoperazone-treated C57Bl/6J mouse at 1 mg/kg, po dosed each day for 5 days by LC/MS-SRM analysis; type: ADME, organism-based; design: dose 1 mg/kg, route oral; conditions: in vivo; in short: as §1
Clostridioides difficile [12] = assay: Antimicrobial activity against Clostridioides difficile CD10463 incubated for 20 to 24 hrs by broth microdilution method; type: functional
In short: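 Broth microdilution in pre-reduced BHIS using two-fold serial dilutions and ~5 × 10⁵ cfu/mL inoculum. Incubated 20–24 h at 37°C, anaerobic (8% H₂, 8% CO₂, 84% N₂). MIC read by the Lambert-Pearson method; duplicates.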

[13] = Volume of distribution at steady state in non-antibioticc-treated C57Bl/6J mouse at 0.3 mg/kg, iv and measured after 5 mins to 24 hrs by LC/MS-SRM analysis; type: ADME, organism-based; conditions: in vivo; in short: as §3
Clostridioides difficile [14] = assay: as §2, with “incidence of animals with microbial load (total vegetative cells plus spores) load below the limit of detection” for “reduction in histopathological summary scores”, “13 post drug cessation” for “day 14”; type: functional
In short: (§6)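 Five-week-old C57BL/6J mice of both sexes given cefoperazone 0.5 mg/ml in drinking water for 5 days, then a 2-day washout. Oral challenge with C. difficile 630 spores on day 0. Oral gavage in 2-(hydroxypropyl)-cyclodextrin vehicle on days 4–9; n = 6 per group. Body weight recorded daily. Feces or cecal contents suspended 1:10 in PBS, serially diluted and plated on TCCFA, incubated anaerobically at 37°C for 24 h; results as CFU/g.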

[15] = Half life in cefoperazone-treated C57Bl/6J mouse at 1 mg/kg, po dosed each day for 5 days by LC/MS-SRM analysis; type: ADME, organism-based; conditions: in vivo; in short: as §1
[16] = Half life in non-antibioticc-treated C57Bl/6J mouse at 0.3 mg/kg, iv and measured after 5 mins to 24 hrs by LC/MS-SRM analysis; type: ADME, organism-based; conditions: in vivo; in short: as §3
Clostridioides difficile [17] = assay: as §2, with “toxin activity in cecal content” for “histopathological summary scores”; type: functional, organism-based
In short: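 Mice challenged with strain 630 spores after cefoperazone; drug given 5 mg/kg by gavage, days 4–9, vehicle hydroxypropyl-cyclodextrin. Cecal content at day 14 diluted 1:10 in PBS, filtered, then serially diluted to 10⁻⁶. Dilutions preincubated 40 min at room temperature with PBS or antitoxin, then added to Vero cells overnight at 37°C. Titer is the reciprocal of the highest dilution rounding 80% of cells.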

Clostridioides difficile [18] = assay: as §2, with “group-Bacteroidaceae level” for “histopathological summary scores”; type: functional, organism-based; in short: as §5
[19] = Tmax in cefoperazone-treated C57Bl/6J mouse at 1 mg/kg, po dosed each day for 5 days by LC/MS-SRM analysis; type: ADME, organism-based; conditions: in vivo; in short: as §1
[20] = MRT in non-antibioticc-treated C57Bl/6J mouse at 0.3 mg/kg, iv and measured after 5 mins to 24 hrs by LC/MS-SRM analysis; type: ADME, organism-based; conditions: in vivo; in short: as §3
Clostridioides difficile [21] = assay: Suppression of relapse of Clostridioides difficile 630 infection in cefoperazone-treated C57BL/6J mouse model of recurrent Clostridioides difficile 630 infection assessed as reduction in body weight loss at 5 mg/kg, po for 5 days from day 4 to 9 after infection with spores; type: functional, organism-based; in short: as §6

In the case of `O=C(Nc1cc(C(F)(F)F)c(Oc2ccc(Cl)cc2)c(C(F)(F)F)c1)c1cc(Cl)cc(Cl)c1O`, the AUC at 120 h [1] is reported as 23.2 µM·h, the Activity (Clostridioides difficile [2]) is reported as “Active” and the Cmax [3] is reported as 1630 nM. The AUC [4] was 9.23 µM·h, the hemolysis at 1 h, up to 80 µM [5] was less than 2% and the Activity [6] was “Non-Toxic”. For the same compound, the Activity [7] was “Non-Toxic”, the Activity [8] was “Non-Toxic” and the Cmax [9] was 50000 nM. It also gave a Tmax [10] of 0.17 h, a Cmax [11] of 1780 nM and an MIC (Clostridioides difficile [12]) of 0.03 µM (≈ 0.0163 µg/mL). The Vdss [13] was 7.9 mL, the Activity (Clostridioides difficile [14]) was 50% and the half-life [15] was 10.7 h. For the same compound, the half-life [16] was 5 h, the Activity (Clostridioides difficile [17]) was “Active” and the Activity (Clostridioides difficile [18]) was “Active”. For the same compound, the Tmax [19] was 2 h, the MRT [20] was 5.26 h and the Activity (Clostridioides difficile [21]) was “Active”.
